Experimental data: ChEMBL document CHEMBL3868583, “6-Aryl substituted 4-(4-cyanomethyl) phenylamino quinazolines as a new class of isoform-selective PI3K-alpha inhibitors” (Eur J Med Chem, 2016)
In brackets after ≈: the same amount, converted by molar mass.

Assays:
[1] = biological target: Phosphatidylinositol 4,5-bisphosphate 3-kinase catalytic subunit alpha isoform (Homo sapiens, UniProt P42336); assay: Inhibition of PI3Kalpha (unknown origin) using diC8 PIP2 as substrate at 0.5 uM after 80 mins by ADP-glo assay
Homo sapiens [2] = species on record: Homo sapiens; assay: Selectivity ratio of IC50 for PI3Kdelta (unknown origin) to IC50 for PI3Kalpha (unknown origin)
Homo sapiens [3] = species on record: Homo sapiens; assay: Selectivity ratio of IC50 for PI3Kgamma (unknown origin) to IC50 for PI3Kalpha (unknown origin)
Homo sapiens [4] = species on record: Homo sapiens; assay: Selectivity ratio of IC50 for PI3Kbeta (unknown origin) to IC50 for PI3Kalpha (unknown origin)
[5] = Cytotoxicity against human HL60 cells assessed as cell growth inhibition after 48 hrs by MTT assay; assay type: functional; settings: HL-60, 48 h
Summary of the method: (§1)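 MTT assay: 3 × 10^3 cells/well seeded, compounds added after 24 h at final […], 48 h exposure. MTT (2.5 mg/mL in PBS) added, formazan dissolved in DMSO, absorbance 570 nm. Viability as % of untreated; three independent experiments, mean ± SD.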

[6] = Cytotoxicity against human A375 cells assessed as cell growth inhibition after 48 hrs by MTT assay; assay type: functional; settings: A-375, 48 h; summary of the method: as §1
[7] = Cytotoxicity against human MCF7 cells assessed as cell growth inhibition after 48 hrs by MTT assay; assay type: functional; settings: MCF7, 48 h; summary of the method: as §1
[8] = Cytotoxicity against human PANC1 cells assessed as cell growth inhibition after 48 hrs by MTT assay; assay type: functional; settings: PANC-1, 48 h; summary of the method: as §1
[9] = Cytotoxicity against human PC3 cells assessed as cell growth inhibition after 48 hrs by MTT assay; assay type: functional; settings: PC-3, 48 h; summary of the method: as §1
[10] = Cytotoxicity against human FR2 cells assessed as cell growth inhibition after 48 hrs by MTT assay; assay type: toxicity, cell-based
[11] = Cytotoxicity against HEK293 cells assessed as cell growth inhibition after 48 hrs by MTT assay; assay type: toxicity, cell-based; settings: human
[12] = Cytotoxicity against HGF cells assessed as cell growth inhibition after 48 hrs by MTT assay; assay type: toxicity, cell-based; settings: human
MCF7 [13] = assay: Induction of cell cycle arrest in human MCF7 cells assessed as accumulation at subG1 phase after 24 hrs by propidium iodide-staining based FACS analysis; assay type: functional
Summary of the method: (§2)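 MCF-7 or PC-3 cells treated at indicated concentrations for 24 h, pelleted, PBS-washed, fixed in ice-cold 70% ethanol overnight at 4 °C. RNase 0.2 mg/mL 1 h at 37 °C, propidium iodide 10 µg/mL 30 min dark. 10,000 events (FL2-A vs FL2-W) by flow cytometry; fractions in apoptosis/sub-G1, G1, S, G2-M.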

PC-3 = assay: Induction of cell cycle arrest in human PC3 cells assessed as accumulation at subG1 phase after 24 hrs by propidium iodide-staining based FACS analysis; assay type: functional
Summary of the method: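 PC-3 cells exposed 24 h at indicated concentrations, pelleted, fixed overnight in ice-cold 70% ethanol at 4 °C, RNase 0.2 mg/mL at 37 °C 1 h, propidium iodide 10 µg/mL 30 min in dark; 10,000 events acquired (FL2-A vs FL2-W); DNA histograms modelled for apoptotic (sub-G1), G1, S and G2-M fractions.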

[14] = Thermodynamic equilibrium solubility of compound in water up to 300 ug after 4 hrs by UV absorbance method; assay type: physicochemical; settings: read-out: Therm_solubility
Summary of the method: (§3)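 Methanol stock evaporated in wells to give 1–300 µg solid; 200 µl medium (water, PBS, SGF or SIF) added, shaken 300 rpm 4 h at 25 ± 1 °C, equilibrated overnight, centrifuged; supernatant UV absorbance at λmax; saturation point from concentration–absorbance curve; triplicate.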

[15] = Thermodynamic equilibrium solubility of compound in PBS up to 300 ug after 4 hrs by UV absorbance method; assay type: physicochemical; settings: read-out: Therm_solubility; summary of the method: as §3
[16] = Thermodynamic equilibrium solubility of compound in simulated gastric fluid up to 300 ug after 4 hrs by UV absorbance method; assay type: ADME; settings: read-out: Therm_solubility; summary of the method: as §3
[17] = Thermodynamic equilibrium solubility of compound in simulated intestinal fluid up to 300 ug after 4 hrs by UV absorbance method; assay type: ADME; settings: read-out: Therm_solubility; summary of the method: as §3
[18] = Efflux ratio of permeability in human Caco2 cells after 90 mins by LC-MS/MS analysis; assay type: ADME, cell-based; settings: Caco-2
Summary of the method: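 Caco-2 monolayers grown 21 days (TEER >500). Compound in HBSS with 10 mM HEPES dosed to the apical chamber, and in a repeat run to the basolateral chamber. Both chambers sampled at 0 and 90 min at 37 °C. Analysis by LC-MS/MS.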

CYP3A4 = CYP3A4 (Homo sapiens, UniProt P08684); assay: Inhibition of human CYP3A4 at 10 uM after 10 mins by fluorescence assay; assay type: ADME
CYP2D6 = CYP2D6 (Homo sapiens, UniProt P10635); assay: Inhibition of human CYP2D6 at 10 uM after 10 mins by fluorescence assay; assay type: ADME
CYP2C9 = CYP2C9 (Homo sapiens, UniProt P11712); assay: Inhibition of human CYP2C9 at 10 uM after 10 mins by fluorescence assay; assay type: ADME
CYP2C19 = CYP2C19 (Homo sapiens, UniProt P33261); assay: Inhibition of human CYP2C19 at 10 uM after 10 mins by fluorescence assay; assay type: ADME
CYP1A2 = biological target: T1, CYP1A2 (Homo sapiens, UniProt P05177); assay: Inhibition of human CYP1A2 at 10 uM after 10 mins by fluorescence assay; assay type: ADME
T1 sequence (P05177 whole entry): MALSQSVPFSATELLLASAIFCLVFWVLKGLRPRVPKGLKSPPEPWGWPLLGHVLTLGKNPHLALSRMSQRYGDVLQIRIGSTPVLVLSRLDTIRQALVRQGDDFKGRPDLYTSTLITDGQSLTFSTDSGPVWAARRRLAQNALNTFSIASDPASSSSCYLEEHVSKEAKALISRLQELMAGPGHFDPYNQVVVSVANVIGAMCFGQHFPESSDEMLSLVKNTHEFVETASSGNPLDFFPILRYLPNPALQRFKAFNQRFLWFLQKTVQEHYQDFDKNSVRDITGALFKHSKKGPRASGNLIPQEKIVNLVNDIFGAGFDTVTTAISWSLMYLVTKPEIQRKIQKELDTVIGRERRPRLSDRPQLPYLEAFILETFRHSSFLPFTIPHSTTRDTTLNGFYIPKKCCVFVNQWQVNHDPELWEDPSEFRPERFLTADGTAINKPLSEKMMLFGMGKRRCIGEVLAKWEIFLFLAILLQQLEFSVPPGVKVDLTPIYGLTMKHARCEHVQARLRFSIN

Mus musculus = assay: Toxicity in Swiss mouse implanted with Swiss mouse EAC cells assessed as body weight at 70 mg/kg, ip administered for 1 to 9 days measured on day 9 (reference value: 27.7 g); assay type: organism-based, Ehrlich; settings: in vivo
MCF7 [19] = assay: Induction of cell cycle arrest in human MCF7 cells assessed as accumulation at G1 phase at 10 uM after 24 hrs by propidium iodide-staining based FACS analysis (reference value: 50 %); assay type: functional; summary of the method: as §2
MCF7 [20] = assay: Induction of cell cycle arrest in human MCF7 cells assessed as accumulation at G2 phase at 20 uM after 24 hrs by propidium iodide-staining based FACS analysis (reference value: 20 %); assay type: functional; summary of the method: as §2
MCF7 [21] = assay: Induction of cell cycle arrest in human MCF7 cells assessed as accumulation at G2 phase at 30 uM after 24 hrs by propidium iodide-staining based FACS analysis (reference value: 20 %); assay type: functional; summary of the method: as §2

Sequence of CYP3A4 (P08684 whole entry): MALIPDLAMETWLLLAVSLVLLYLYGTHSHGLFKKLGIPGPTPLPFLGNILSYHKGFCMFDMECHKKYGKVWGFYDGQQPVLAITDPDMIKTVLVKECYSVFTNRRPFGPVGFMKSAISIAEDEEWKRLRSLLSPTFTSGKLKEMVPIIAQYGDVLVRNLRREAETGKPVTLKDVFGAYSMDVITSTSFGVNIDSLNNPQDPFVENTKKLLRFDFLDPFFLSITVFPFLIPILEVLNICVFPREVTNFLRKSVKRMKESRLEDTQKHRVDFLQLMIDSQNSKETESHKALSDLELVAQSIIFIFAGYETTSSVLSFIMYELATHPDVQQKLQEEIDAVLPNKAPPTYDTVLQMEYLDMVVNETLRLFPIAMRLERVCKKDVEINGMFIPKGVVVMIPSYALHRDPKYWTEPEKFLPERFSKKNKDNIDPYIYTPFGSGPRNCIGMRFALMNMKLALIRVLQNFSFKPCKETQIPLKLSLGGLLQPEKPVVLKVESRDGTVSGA
Sequence of CYP2C9 (P11712 whole entry): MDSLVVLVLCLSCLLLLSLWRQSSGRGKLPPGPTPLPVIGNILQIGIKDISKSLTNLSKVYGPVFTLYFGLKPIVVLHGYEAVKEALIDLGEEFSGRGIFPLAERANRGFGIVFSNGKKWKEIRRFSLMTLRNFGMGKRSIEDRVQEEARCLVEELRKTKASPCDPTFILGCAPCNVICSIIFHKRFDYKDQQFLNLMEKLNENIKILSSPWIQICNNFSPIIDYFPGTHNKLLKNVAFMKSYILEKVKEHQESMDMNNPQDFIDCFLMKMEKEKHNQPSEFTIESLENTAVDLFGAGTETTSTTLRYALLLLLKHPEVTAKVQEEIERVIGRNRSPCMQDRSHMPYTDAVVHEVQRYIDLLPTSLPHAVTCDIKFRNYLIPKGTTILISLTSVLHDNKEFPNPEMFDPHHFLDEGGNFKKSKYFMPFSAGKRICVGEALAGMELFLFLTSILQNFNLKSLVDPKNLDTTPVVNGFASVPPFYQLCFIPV
Sequence of CYP2C19 (P33261 whole entry): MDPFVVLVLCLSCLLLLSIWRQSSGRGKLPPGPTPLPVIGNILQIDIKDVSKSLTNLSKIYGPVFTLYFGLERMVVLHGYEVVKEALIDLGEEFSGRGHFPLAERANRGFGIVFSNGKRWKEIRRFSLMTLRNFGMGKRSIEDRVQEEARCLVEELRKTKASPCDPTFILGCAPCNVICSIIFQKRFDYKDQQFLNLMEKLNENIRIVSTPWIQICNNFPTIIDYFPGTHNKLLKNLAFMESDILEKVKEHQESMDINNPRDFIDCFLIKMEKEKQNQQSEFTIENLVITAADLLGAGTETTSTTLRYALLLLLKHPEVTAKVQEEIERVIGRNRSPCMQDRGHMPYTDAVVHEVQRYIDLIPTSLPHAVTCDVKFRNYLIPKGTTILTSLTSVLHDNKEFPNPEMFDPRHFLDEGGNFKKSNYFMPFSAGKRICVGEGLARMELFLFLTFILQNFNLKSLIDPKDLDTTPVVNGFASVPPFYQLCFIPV
Sequence of CYP2D6 (P10635 whole entry): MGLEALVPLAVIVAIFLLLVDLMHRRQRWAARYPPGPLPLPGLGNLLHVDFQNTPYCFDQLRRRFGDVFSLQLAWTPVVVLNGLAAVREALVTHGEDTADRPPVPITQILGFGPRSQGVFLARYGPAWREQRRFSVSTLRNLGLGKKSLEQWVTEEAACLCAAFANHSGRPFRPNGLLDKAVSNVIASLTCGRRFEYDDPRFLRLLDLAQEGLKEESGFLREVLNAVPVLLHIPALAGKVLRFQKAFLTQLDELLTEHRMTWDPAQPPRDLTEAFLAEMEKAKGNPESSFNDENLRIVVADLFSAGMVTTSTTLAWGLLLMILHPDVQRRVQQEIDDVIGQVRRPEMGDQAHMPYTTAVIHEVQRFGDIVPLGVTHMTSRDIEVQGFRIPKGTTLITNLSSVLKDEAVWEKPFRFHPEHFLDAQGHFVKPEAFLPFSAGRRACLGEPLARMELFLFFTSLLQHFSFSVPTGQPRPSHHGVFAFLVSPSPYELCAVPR
Sequence of Phosphatidylinositol 4,5-bisphosphate 3-kinase catalytic subunit alpha isoform (P42336 whole entry, canonical isoform): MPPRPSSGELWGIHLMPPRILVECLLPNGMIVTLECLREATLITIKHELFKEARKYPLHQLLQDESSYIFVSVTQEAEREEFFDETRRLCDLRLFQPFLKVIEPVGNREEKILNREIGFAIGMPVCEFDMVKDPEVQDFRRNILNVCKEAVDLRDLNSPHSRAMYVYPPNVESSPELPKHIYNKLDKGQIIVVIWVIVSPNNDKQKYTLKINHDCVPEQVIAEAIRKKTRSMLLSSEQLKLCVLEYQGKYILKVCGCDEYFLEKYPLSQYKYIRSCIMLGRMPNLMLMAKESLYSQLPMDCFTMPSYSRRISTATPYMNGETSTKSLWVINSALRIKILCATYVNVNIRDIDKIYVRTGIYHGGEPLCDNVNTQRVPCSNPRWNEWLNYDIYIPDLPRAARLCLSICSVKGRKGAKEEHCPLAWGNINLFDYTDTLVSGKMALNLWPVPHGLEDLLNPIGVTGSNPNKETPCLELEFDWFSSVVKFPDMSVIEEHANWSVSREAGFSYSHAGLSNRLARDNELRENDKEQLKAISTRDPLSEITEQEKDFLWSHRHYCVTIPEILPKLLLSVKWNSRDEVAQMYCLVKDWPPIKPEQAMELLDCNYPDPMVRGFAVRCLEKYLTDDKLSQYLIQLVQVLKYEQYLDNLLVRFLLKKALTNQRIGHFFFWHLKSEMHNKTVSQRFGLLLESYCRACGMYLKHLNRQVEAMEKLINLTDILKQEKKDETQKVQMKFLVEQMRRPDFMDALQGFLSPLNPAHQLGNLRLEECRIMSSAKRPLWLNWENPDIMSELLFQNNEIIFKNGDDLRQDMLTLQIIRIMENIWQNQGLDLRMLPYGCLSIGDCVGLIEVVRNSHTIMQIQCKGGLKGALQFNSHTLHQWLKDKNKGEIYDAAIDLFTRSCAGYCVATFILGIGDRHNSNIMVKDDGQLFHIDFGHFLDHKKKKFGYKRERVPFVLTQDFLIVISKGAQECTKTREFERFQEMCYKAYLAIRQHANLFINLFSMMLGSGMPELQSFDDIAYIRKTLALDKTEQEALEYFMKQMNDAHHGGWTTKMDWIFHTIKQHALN

| SMILES | inhibition [1] | Ratio IC50 (Homo sapiens [2]) | Ratio IC50 (Homo sapiens [3]) | Ratio IC50 (Homo sapiens [4]) | GI50 [5] | GI50 [6] | GI50 [7] | GI50 [8] | GI50 [9] | GI50 at 48 h [10] | GI50 at 48 h [11] | GI50 at 48 h [12] | Activity (MCF7 [13]) | Activity (PC-3) | solubility thermodynamic at 4 h [14] | solubility thermodynamic at 4 h [15] | solubility thermodynamic at 4 h [16] | solubility thermodynamic at 4 h [17] | efflux ratio at 1.5 h [18] | inhibition at 10 min, 10 µM (CYP3A4) | further results |
| --- | --- | --- | --- | --- | --- | --- | --- | --- | --- | --- | --- | --- | --- | --- | --- | --- | --- | --- | --- | --- | --- |
| N#CCc1ccc(Nc2ncnc3ccc(-c4cncc5ccccc45)cc23)cc1 | 48.8% | 5.9 | 56 | > 133 | 10 µM | 12 µM | 12 µM | 9 µM | 9 µM | > 50 µM | > 50 µM | > 50 µM | Dose-dependent effect | Dose-dependent effect | 1 µg/mL (≈ 2.58 µM) | 1 µg/mL (≈ 2.58 µM) | 800 µg/mL (≈ 2060 µM) | 1 µg/mL (≈ 2.58 µM) | 1.2 | 27% | inhibition at 10 min, 10 µM (CYP2D6): -35%; inhibition at 10 min, 10 µM (CYP2C9): 87%; inhibition at 10 min, 10 µM (CYP2C19): 34%; inhibition at 10 min, 10 µM (CYP1A2): 72%; Activity (Mus musculus): 23.71 g |
| N#CCc1ccc(Nc2ncnc3ccc(-c4ccc5[nH]ccc5c4)cc23)cc1 | 47.5% | > 49.7 | 3.7 | > 49.7 | 18 µM | 31 µM | 7 µM | 16 µM | 24 µM | > 50 µM | > 50 µM | > 50 µM | Dose-dependent effect | Dose-dependent effect | 10 µg/mL (≈ 26.6 µM) | 10 µg/mL (≈ 26.6 µM) | 80 µg/mL (≈ 213 µM) | 5 µg/mL (≈ 13.3 µM) | 1.3 | 51% | Activity (MCF7 [19]): 59%; Activity (MCF7 [20]): 7%; Activity (MCF7 [21]): 4%; inhibition at 10 min, 10 µM (CYP2D6): 29%; inhibition at 10 min, 10 µM (CYP2C9): 88%; inhibition at 10 min, 10 µM (CYP2C19): 10%; inhibition at 10 min, 10 µM (CYP1A2): 30% |
